Assay results reported in ChEMBL document CHEMBL3124899, “Design, synthesis, and characterization of α-ketoheterocycles that additionally target the cytosolic port Cys269 of fatty acid amide hydrolase” (J Med Chem, 2014).
Activity calls are given as the source filed them. The rule behind the calls is not given here.

Tests used:
[1] = molecular target: T1, Fatty-acid amide hydrolase 1 (Rattus norvegicus) (UniProt P97612); details: 1 to 10 nM
T1 sequence (whole entry): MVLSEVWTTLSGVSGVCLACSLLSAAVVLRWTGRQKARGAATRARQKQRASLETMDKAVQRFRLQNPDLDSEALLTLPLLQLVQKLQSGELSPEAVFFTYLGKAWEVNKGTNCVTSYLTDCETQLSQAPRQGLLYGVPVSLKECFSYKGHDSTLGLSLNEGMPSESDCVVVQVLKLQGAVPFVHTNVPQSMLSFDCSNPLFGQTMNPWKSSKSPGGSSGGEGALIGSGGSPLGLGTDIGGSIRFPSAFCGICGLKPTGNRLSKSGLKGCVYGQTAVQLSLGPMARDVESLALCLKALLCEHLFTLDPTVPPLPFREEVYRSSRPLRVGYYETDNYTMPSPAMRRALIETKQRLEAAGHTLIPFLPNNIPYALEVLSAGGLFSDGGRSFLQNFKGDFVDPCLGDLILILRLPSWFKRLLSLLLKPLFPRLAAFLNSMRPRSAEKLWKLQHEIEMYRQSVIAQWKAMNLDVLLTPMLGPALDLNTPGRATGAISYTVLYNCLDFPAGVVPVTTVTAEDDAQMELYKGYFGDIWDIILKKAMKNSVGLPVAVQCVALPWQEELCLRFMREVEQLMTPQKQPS

Mus musculus [2] = test: In vivo inhibition of FAAH in C57Bl/6J mouse assessed as increase in OEA level in brain at 30 mg/kg, ip measured within 2 to 3 hrs; type: functional, organism-based; set-up: dose 30 mg/kg
Mus musculus [3] = test: In vivo inhibition of FAAH in C57Bl/6J mouse assessed as increase in AEA level in brain at 30 mg/kg, ip measured within 2 to 3 hrs; type: functional, organism-based; set-up: dose 30 mg/kg
Mus musculus [4] = test: In vivo inhibition of FAAH in C57Bl/6J mouse assessed as increase in PEA level in brain at 30 mg/kg, ip measured within 2 to 3 hrs; type: functional, organism-based; set-up: dose 30 mg/kg
[5] = molecular target: T2, Fatty-acid amide hydrolase 1 (Rattus norvegicus, UniProt P97612); test: Inhibition of recombinant rat FAAH expressed in Escherichia coli assessed as breakdown of [14C]-oleamide by Dixon plot analysis
T2 sequence (P97612 whole entry): T1 sequence (whole entry)
Method in brief: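 Purified rat FAAH expressed in E. coli, with no inhibitor preincubation. The enzyme was at 1 nM, or 800, 500 or 200 pM for tight binders. It was mixed with 20 μM 14C-oleamide in pH 9.0 Tris/EDTA/glycerol/Triton X-100/Hepes buffer at room temperature, with three inhibitor concentrations. Aliquots were quenched in 0.1 N HCl at three time points, extracted with EtOAc and separated by TLC. Ki came from a Dixon plot.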

[6] = molecular target: T2, Fatty-acid amide hydrolase 1; test: Time-dependent inhibition of recombinant rat FAAH expressed in Escherichia coli assessed as breakdown of [14C]-oleamide preincubated for 3 hrs by Dixon plot analysis
Method in brief: (§1)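 The reaction used 20 μM 14C-oleamide in pH 9.0 Tris/EDTA/Triton X-100/Hepes buffer at 20–23 °C, at three inhibitor concentrations. HCl-quenched time points were analysed by EtOAc extraction and TLC for oleic acid formation. Ki came from a Dixon plot.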

[7] = Chemical stability in assay buffer assessed as compound hydrolysis after 6 hrs; type: physicochemical
[8] = molecular target: T1, Fatty-acid amide hydrolase 1 (Rattus norvegicus); test: Competitive reversible inhibition of recombinant rat FAAH expressed in Escherichia coli using [14C]-oleamide as substrate at 3 to 5 nM preincubated for 3 hrs by Lineweaver-Burk plot analysis
[9] = Chemical stability in enzymatic assay buffer assessed as transient enzyme adduct formation; type: ADME
Mus musculus [10] = test: In vivo inhibition of FAAH in C57Bl/6J mouse assessed as increase in OEA level in brain at 30 mg/kg, ip measured after > 6 hrs; type: functional, organism-based; set-up: dose 30 mg/kg
Mus musculus [11] = test: In vivo inhibition of FAAH in C57Bl/6J mouse assessed as increase in AEA level in brain at 30 mg/kg, ip measured within 1.5 to 3 hrs; type: functional, organism-based; set-up: dose 30 mg/kg
Mus musculus [12] = species: Mus musculus; test: Selectivity ratio of IC50 for mouse brain membrane MAGL to IC50 for mouse FAAH
Mus musculus [13] = test: In vivo inhibition of FAAH in C57Bl/6J mouse assessed as increase in PEA level in brain at 30 mg/kg, ip measured after > 6 hrs; type: functional, organism-based; set-up: dose 30 mg/kg
[14] = molecular target: T1, Fatty-acid amide hydrolase 1 (Rattus norvegicus); test: Noncompetitive inhibition of recombinant rat FAAH expressed in Escherichia coli assessed as breakdown of [14C]-oleamide at 0.5 to 5 nM preincubated for 3 hrs by Lineweaver-Burk plot analysis
Mus musculus [15] = species: Mus musculus; test: Selectivity ratio of IC50 for mouse brain membrane ABHD6 to IC50 for mouse FAAH
Mus musculus [16] = test: In vivo inhibition of FAAH in C57Bl/6J mouse assessed as increase in OEA level in brain at 30 mg/kg, ip measured within 1.5 to 3 hrs; type: functional, organism-based; set-up: dose 30 mg/kg
[17] = molecular target: T1, Fatty-acid amide hydrolase 1 (Rattus norvegicus); test: Irreversible inhibition of recombinant rat FAAH expressed in Escherichia coli assessed as remaining activity at IC80 preincubated for 3 hrs followed by 370 fold dilution measured after 18 hrs
Mus musculus [18] = test: In vivo inhibition of FAAH in C57Bl/6J mouse assessed as increase in PEA level in brain at 30 mg/kg, ip measured within 1.5 to 3 hrs; type: functional, organism-based; set-up: dose 30 mg/kg
Mus musculus [19] = test: In vivo inhibition of FAAH in C57Bl/6J mouse assessed as increase in AEA level in brain at 30 mg/kg, ip measured after > 6 hrs; type: functional, organism-based; set-up: dose 30 mg/kg
[20] = molecular target: T2, Fatty-acid amide hydrolase 1; test: Time-dependent inhibition of recombinant rat FAAH expressed in Escherichia coli assessed as breakdown of [14C]-oleamide preincubated for 6 hrs by Dixon plot analysis
Method in brief: as §1

Mus musculus [21] = test: In vivo inhibition of FAAH in C57Bl/6J mouse assessed as increase in AEA level in brain at 30 mg/kg, ip after 3 hrs relative to vehicle-treated control; type: functional; details: route intraperitoneal
Method in brief: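 Male C57Bl/6J mice (<6 months, 20–28 g), n = 3, received 30 mg/kg i.p. in 18:1:1 saline/ethanol/emulphor at 10 μL/g. Brains were taken 3 h later and homogenized in CHCl3/MeOH/Tris with d4-PEA, d4-AEA and pentadecanoic acid standards. The organic extract was quantified by LC–ESI-MS/MS in positive mode and compared with vehicle-treated mice.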

Mus musculus [22] = species: Mus musculus; test: Selectivity ratio of IC50 for mouse brain membrane KIAA1363 to IC50 for mouse FAAH
[23] = molecular target: T1, Fatty-acid amide hydrolase 1 (Rattus norvegicus); test: Mixed-type inhibition of recombinant rat FAAH expressed in Escherichia coli assessed as breakdown of [14C]-oleamide preincubated for 3 hrs by Lineweaver-Burk plot analysis
[24] = molecular target: T1, Fatty-acid amide hydrolase 1 (Rattus norvegicus); test: Noncompetitive inhibition of recombinant rat FAAH expressed in Escherichia coli assessed as breakdown of [14C]-oleamide at 1 to 5 nM preincubated for 3 hrs by Lineweaver-Burk plot analysis
[25] = molecular target: T1, Fatty-acid amide hydrolase 1 (Rattus norvegicus); details: 5 to 10 nM
[26] = molecular target: T1, Fatty-acid amide hydrolase 1 (Rattus norvegicus); test: Noncompetitive inhibition of recombinant rat FAAH expressed in Escherichia coli assessed as breakdown of [14C]-oleamide at 3 to 5 nM preincubated for 3 hrs by Lineweaver-Burk plot analysis
[27] = molecular target: T1, Fatty-acid amide hydrolase 1 (Rattus norvegicus); test: Competitive reversible inhibition of recombinant rat FAAH expressed in Escherichia coli using [14C]-oleamide as substrate at 1 to 5 nM preincubated for 3 hrs by Lineweaver-Burk plot analysis
[28] = molecular target: T2, Fatty-acid amide hydrolase 1; test: Time-dependent inhibition of recombinant rat FAAH expressed in Escherichia coli assessed as breakdown of [14C]-oleamide preincubated for 1 hr by Dixon plot analysis
Method in brief: as §1

[29] = molecular target: T1, Fatty-acid amide hydrolase 1 (Rattus norvegicus); test: Noncompetitive inhibition of recombinant rat FAAH expressed in Escherichia coli assessed as breakdown of [14C]-oleamide at 1 to 3 nM preincubated for 3 hrs by Lineweaver-Burk plot analysis

O=C(CCCCCCc1ccccc1)c1ncc(-c2ccccn2)o1
inhibition [1]: Active
inhibition (Mus musculus [2]): Active
inhibition (Mus musculus [3]): Active
inhibition (Mus musculus [4]): Active

CSC(=O)c1ccc(-c2cnc(C(=O)CCCCCCc3ccccc3)o2)nc1
Ki [5]: 2 nM
Ki [6]: 2 nM
Stability [7]: Stable
inhibition [8]: Active
Stability [9]: Stable

O=C(CCCCCCc1ccccc1)c1ncc(-c2ccc(CBr)cn2)o1
inhibition (Mus musculus [10]): Active
inhibition (Mus musculus [11]): Active
Ratio IC50 (Mus musculus [12]): > 200
inhibition (Mus musculus [13]): Active
inhibition [14]: Active
Ratio IC50 (Mus musculus [15]): > 10000
inhibition (Mus musculus [16]): Active
remaining activity after dilution [17]: Active
inhibition (Mus musculus [18]): Active
inhibition (Mus musculus [19]): Active
Ki [6]: 0.2 nM
Ki [20]: 0.2 nM
fold change (FC) (Mus musculus [21]): 3.2
Ratio IC50 (Mus musculus [22]): > 10000

N#CCCCCCc1cnc(C(=O)CCCCCCc2ccccc2)o1
Ki [20]: 4 nM

O=C(CCCCCCc1ccccc1)c1ncc(-c2ccc(CCl)cn2)o1
Ki [20]: 24.6 nM

N#C/C=C/c1ccc(-c2cnc(C(=O)CCCCCCc3ccccc3)o2)nc1
remaining activity after dilution [17]: Active
Ki [20]: 2.7 nM
inhibition [23]: Dose-dependent effect

CSCCCCCc1cnc(C(=O)CCCCCCc2ccccc2)o1
Ki [6]: 6.4 nM

N#CCc1ccc(-c2cnc(C(=O)CCCCCCc3ccccc3)o2)nc1
inhibition (Mus musculus [10]): Active
inhibition (Mus musculus [11]): Active
Ratio IC50 (Mus musculus [12]): > 200
inhibition (Mus musculus [13]): Active
Ratio IC50 (Mus musculus [15]): > 10000
inhibition (Mus musculus [16]): Active
remaining activity after dilution [17]: Active
inhibition (Mus musculus [18]): Active
inhibition [24]: Active
inhibition (Mus musculus [19]): Active
Ki [20]: 0.5 nM
fold change (FC) (Mus musculus [21]): 3.2
Ratio IC50 (Mus musculus [22]): > 10000

CSC(=O)Cc1ccc(-c2cnc(C(=O)CCCCCCc3ccccc3)o2)nc1
inhibition [25]: Active

CS(=O)(=O)/C=C/c1ccc(-c2cnc(C(=O)CCCCCCc3ccccc3)o2)nc1
Ratio IC50 (Mus musculus [12]): > 200
Ratio IC50 (Mus musculus [15]): > 10000
remaining activity after dilution [17]: Active
inhibition [26]: Active
Ki [6]: 0.3 nM
fold change (FC) (Mus musculus [21]): 2.8
Ratio IC50 (Mus musculus [22]): > 10000

COC(=O)c1ccc(-c2cnc(C(=O)CCCCCCc3ccccc3)o2)nc1
inhibition [27]: Active

COC(=N)Cc1ccc(-c2cnc(C(=O)CCCCCCc3ccccc3)o2)nc1
Ratio IC50 (Mus musculus [12]): > 200
Ratio IC50 (Mus musculus [15]): > 10000
remaining activity after dilution [17]: Active
inhibition [26]: Active
Ki [20]: 0.6 nM
Ratio IC50 (Mus musculus [22]): > 10000

CCOC(=O)/C=C/c1ccc(-c2cnc(C(=O)CCCCCCc3ccccc3)o2)nc1
remaining activity after dilution [17]: Active
inhibition [23]: Dose-dependent effect

O=C(CCCCCCc1ccccc1)c1ncc(CCCCCBr)o1
Ki [5]: 6.1 nM
Ki [20]: 6 nM
Ki [28]: 6.1 nM

CCOS(=O)(=O)/C=C/c1ccc(-c2cnc(C(=O)CCCCCCc3ccccc3)o2)nc1
Ratio IC50 (Mus musculus [12]): > 200
Ratio IC50 (Mus musculus [15]): > 10000
remaining activity after dilution [17]: Active
inhibition [24]: Active
fold change (FC) (Mus musculus [21]): 3.2
Ki [28]: 0.3 nM
Ratio IC50 (Mus musculus [22]): > 10000

C[S+]([O-])/C=C/c1ccc(-c2cnc(C(=O)CCCCCCc3ccccc3)o2)nc1 (configuration not stated)
Ratio IC50 (Mus musculus [12]): > 200
Ratio IC50 (Mus musculus [15]): > 10000
remaining activity after dilution [17]: Active
inhibition [29]: Active
fold change (FC) (Mus musculus [21]): 2.6
Ratio IC50 (Mus musculus [22]): > 10000

CSC(=O)CCCCc1cnc(C(=O)CCCCCCc2ccccc2)o1
Stability [7]: Stable
inhibition [8]: Active
